Experimental data from ChEMBL document CHEMBL4270548, “Discovery of a potent glucokinase activator with a favorable liver and pancreas distribution pattern for the treatment of type 2 diabetes mellitus” (Eur J Med Chem, 2018).
In brackets after ≈: the same amount, converted by molar mass. Activity calls are given as the source filed them. The rule behind the calls is not given here.

What was measured:
[1] = target: T1, Hexokinase-4 (Homo sapiens) (UniProt P35557); test: Activation of human glucokinase assessed as conversion of D-glucose to D-glucose-6-phosphate at 10 uM preincubated for 10 mins […] measured for 5 mins at 30 secs time interval by G6PDH/NADP coupled assay relative to RO0281675
T1 sequence (whole entry): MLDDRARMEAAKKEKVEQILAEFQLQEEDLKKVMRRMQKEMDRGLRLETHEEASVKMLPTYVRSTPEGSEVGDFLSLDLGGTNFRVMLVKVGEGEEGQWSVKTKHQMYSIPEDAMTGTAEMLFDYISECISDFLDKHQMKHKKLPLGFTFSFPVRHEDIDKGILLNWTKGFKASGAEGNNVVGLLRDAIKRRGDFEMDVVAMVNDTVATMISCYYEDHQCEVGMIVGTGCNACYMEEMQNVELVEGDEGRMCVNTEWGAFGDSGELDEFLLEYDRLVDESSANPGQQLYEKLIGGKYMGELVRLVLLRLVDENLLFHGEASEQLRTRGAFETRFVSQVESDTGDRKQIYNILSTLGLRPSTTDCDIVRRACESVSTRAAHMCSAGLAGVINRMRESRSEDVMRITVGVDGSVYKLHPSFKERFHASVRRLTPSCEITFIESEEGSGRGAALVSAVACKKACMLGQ
Method in brief: (§1)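 Human GK in 25 mM HEPES pH 7.1, 25 mM KCl, 2 mM MgCl2, 1 mM NADP, 1 mM DTT, 2 U/mL G6PDH and 5 mM D-glucose. Compound at 10 µM preincubated 10 min at room temperature. Started with 20 mM ATP (added stock). A340 read every 30 s for 5 min, slope from the first 3 min. Fold over DMSO, or relative scale (DMSO 0, 10 µM reference activator 1). Mean ± SEM, n = 3.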

[2] = Aqueous solubility of the compound in phosphate buffered saline at pH 7.4 at 8 to 2000 uM by nephelometric method; type: physicochemical
Method in brief: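 Compound serial dilutions (8 µM–2 mM, before addition to buffer) transferred into PBS pH 7.4 (5 µL into 95 µL). Solubility read by nephelometry. Only wells with blank below mean blank + 2SD were used.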

[3] = target: T1, Hexokinase-4 (Homo sapiens); test: Activation of human glucokinase assessed as conversion of D-glucose to D-glucose-6-phosphate at 10 uM preincubated for 10 mins followed by 5 mM glucose addition measured for 5 mins at 30 secs time interval by G6PDH/NADP coupled assay relative to control; method in brief: as §1
[4] = target: hERG (KCNH2) (Homo sapiens, UniProt Q12809); test: Inhibition of [3H]-dofetilide binding to human ERG expressed in HEK293 cell membranes at 30 uM after 1 hr by scintillation proximity assay relative to control; conditions: HEK293 cell membranes that express hERG, probe [3H]-dofetilide
hERG (KCNH2), sequence (Q12809 whole entry): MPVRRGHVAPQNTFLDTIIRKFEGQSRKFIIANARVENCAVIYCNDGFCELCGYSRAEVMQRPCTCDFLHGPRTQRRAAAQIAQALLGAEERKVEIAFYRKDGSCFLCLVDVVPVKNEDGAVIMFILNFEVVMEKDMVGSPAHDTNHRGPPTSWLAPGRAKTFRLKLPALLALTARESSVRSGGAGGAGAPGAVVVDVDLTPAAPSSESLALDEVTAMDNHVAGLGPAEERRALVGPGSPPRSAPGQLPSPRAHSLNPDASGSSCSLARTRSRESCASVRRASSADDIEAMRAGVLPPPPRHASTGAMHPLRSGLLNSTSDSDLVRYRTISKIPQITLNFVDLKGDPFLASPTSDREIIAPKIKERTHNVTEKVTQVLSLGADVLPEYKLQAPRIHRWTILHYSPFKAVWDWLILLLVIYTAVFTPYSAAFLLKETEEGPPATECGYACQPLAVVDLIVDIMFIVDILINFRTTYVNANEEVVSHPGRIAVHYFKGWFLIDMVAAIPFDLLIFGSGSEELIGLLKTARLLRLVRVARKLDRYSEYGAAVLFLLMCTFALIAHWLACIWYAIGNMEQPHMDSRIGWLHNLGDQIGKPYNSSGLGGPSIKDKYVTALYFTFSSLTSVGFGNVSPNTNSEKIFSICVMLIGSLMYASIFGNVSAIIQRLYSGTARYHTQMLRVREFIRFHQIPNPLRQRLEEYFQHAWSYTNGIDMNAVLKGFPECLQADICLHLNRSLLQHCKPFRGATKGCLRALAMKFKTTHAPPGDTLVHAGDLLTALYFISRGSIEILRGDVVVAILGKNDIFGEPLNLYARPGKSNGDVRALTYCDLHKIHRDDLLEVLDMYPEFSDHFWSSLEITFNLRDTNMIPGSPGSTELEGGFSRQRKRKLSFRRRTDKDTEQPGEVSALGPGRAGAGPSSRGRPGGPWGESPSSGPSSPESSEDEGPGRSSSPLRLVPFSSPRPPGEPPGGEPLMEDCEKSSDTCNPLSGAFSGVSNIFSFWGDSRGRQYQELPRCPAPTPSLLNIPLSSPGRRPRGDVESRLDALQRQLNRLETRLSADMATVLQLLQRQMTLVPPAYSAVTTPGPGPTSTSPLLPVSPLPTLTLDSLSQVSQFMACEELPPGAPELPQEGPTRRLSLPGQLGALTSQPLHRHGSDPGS
Method in brief: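 hERG-HEK293 membranes with 10 nM final [3H]-dofetilide and poly-L-lysine SPA beads in 50 mM Tris-Cl, 1.0 mM MgCl2, 10 mM KCl, pH 7.4. Shaken 1 h, beads settled 3 h, then scintillation counting. Normalized to DMSO (0%) and E-4031 (100% inhibition). Single-point at 30 µM, mean ± SEM, n = 3.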

[5] = test system: Mus musculus; test: Antidiabetic activity in C57BL/6J mouse assessed as reduction in blood glucose AUC (0 to 120 mins) at 30 mg/kg, po dosed 30 minutes prior to glucose challenge by OGTT relative to control; type: functional; design: scale not given: the % may be the effect or the level left
Method in brief: (§2)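 Fasted male C57BL/6J or ob/ob mice (8 weeks, n = 8/group) dosed orally in 0.5% methylcellulose 15 or 30 min before a 2 g/kg oral glucose load. Tail vein glucose measured by glucometer at −15 or −30, 0, 20, 40, 60, 90 and 120 min. Incremental glucose AUC0-120 min compared with vehicle. Mean ± SEM, Dunnett's test.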

[6] = Cmax in mouse at 30 mg/kg, po administered as single dose by LC/MS/MS analysis; conditions: in vivo
[7] = test system: Mus musculus; test: Antidiabetic activity in po dosed C57BL/6J mouse assessed as reduction in blood glucose level administered 15 mins prior to glucose challenge measured up to 120 mins post dose by OGTT; type: functional, organism-based; method in brief: as §2
[8] = test system: Mus musculus; test: Antidiabetic activity in ob/ob mouse assessed as reduction in plasma glucose level at 10 to 30 mg/kg, po bid administered for 28 days measured at post last dose by glucometric method; type: functional, organism-based
Method in brief: (§3)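 Male ob/ob mice (9 weeks) dosed orally twice daily for 4 weeks, vehicle 0.5% MC. Plasma glucose measured by portable glucometer at 2 and 4 weeks. Liver TG assessed at the end of treatment. Mean ± SEM (n = 10), Dunnett's test versus vehicle.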

[9] = test system: Mus musculus; test: Antidiabetic activity in ob/ob mouse assessed as reduction in plasma glucose level at 10 to 30 mg/kg, po bid administered for 14 days measured at post last dose by glucometric method; type: functional, organism-based; method in brief: as §3
[10] = test system: Mus musculus; test: Antidiabetic activity in po dosed ob/ob mouse assessed as reduction in blood glucose level administered for 15 to 30 mins prior to glucose challenge measured up to 120 mins post dose by OGTT; type: functional, organism-based; method in brief: as §2
[11] = test system: Mus musculus; test: Antidiabetic activity in C57BL/6J mouse assessed as increase in insulin secretion at 100 mg/kg, po measured up to 60 mins by ELISA; type: functional, organism-based
Method in brief: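 Male C57BL/6J mice (8 weeks) fasted 2 h, then dosed orally at time 0 (n = 8/group). Tail vein insulin measured at 0, 30 and 60 min by ultra-sensitive mouse insulin ELISA. Mean ± SEM, Dunnett's test.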

[12] = test system: Mus musculus; test: Antidiabetic activity in po dosed C57BL/6J mouse assessed as reduction in blood glucose level administered for 15 to 30 mins prior to glucose challenge measured up to 120 mins post dose by OGTT; type: functional, organism-based; method in brief: as §2

Row | fold change (FC) [1] | solubility kinetic [2] [µM] | fold change (FC) [3] | SMILES | inhibition at 1 h, 30 µM [4] [%] | other results
1 | 0.017 | 0.98 (≈ 0.382 µg/mL) | 1.13 | CC(=O)N1CCCCC1c1cc(C(=O)Nc2nc3c(s2)CCC3)c(C)s1 (stereo unspecified) | – | –
2 | 0.61 | – | 6.86 | Cc1sc(C2CCCN2C(=O)CN(C)CCCC(=O)O)cc1C(=O)Nc1ncc(F)s1 (stereo unspecified) | 78 | –
3 | 0.598 | 3.91 (≈ 1.61 µg/mL) | 6.81 | Cc1sc(C2CCCN2C(=O)CN(C)C)cc1C(=O)Nc1ncc(Cl)s1 (stereo unspecified) | – | –
4 | 0.381 | 1.95 | 4.99 | Cc1sc([C@H]2CCCN2C(=O)CN(C)C)cc1C(=O)Nc1ncc(Cl)s1.Cl | – | –
5 | 0.373 | 0.98 (≈ 0.419 µg/mL) | 3.89 | Cc1sc(-c2ccccc2C(=O)NCCO)cc1C(=O)Nc1nc2c(s1)CCC2 | – | –
6 | 0.466 | – | 4.89 | Cc1sc(C2CCCN2C(=O)CN(C)CCC(=O)O)cc1C(=O)Nc1ncc(F)s1.Cl (stereo unspecified) | 17 | Activity [5]: 47%
7 | 0.832 | – | 8.8 | Cc1sc([C@@H]2CCCN2C(=O)[C@H](C)N(C)CC(=O)O)cc1C(=O)Nc1ncc(F)s1 | 4 | –
8 | 0.187 | 3.91 (≈ 1.78 µg/mL) | 2.56 | Cc1sc(-c2ccccc2C(=O)NCCC(N)=O)cc1C(=O)Nc1nc2c(s1)CCC2 | – | –
9 | 0.293 | 7.81 (≈ 2.74 µg/mL) | 3.67 | Cc1sc(C2CCCN2C(=O)CN)cc1C(=O)Nc1nccs1 (stereo unspecified) | – | –
10 | 0.686 | – | 7.26 | Cc1sc([C@@H]2CCCN2C(=O)CN(C)CCC(=O)O)cc1C(=O)Nc1ncc(F)s1 | 49 | –
11 | 0.395 | – | 5.32 | CC(=O)NCC(=O)N1CCCC1c1cc(C(=O)Nc2ncc(Cl)s2)c(C)s1 (stereo unspecified) | 3 | –
12 | 0.428 | 1.95 (≈ 0.887 µg/mL) | 4.31 | Cc1sc(-c2ccccc2C(=O)NCCN(C)C)cc1C(=O)Nc1nc2c(s1)CCC2 | – | –
13 | 0.699 | 1.95 (≈ 0.748 µg/mL) | 6.23 | Cc1sc(-c2ccccc2C(N)=O)cc1C(=O)Nc1nc2c(s1)CCC2 | – | Cmax [6]: < 1 µM
14 | 0.438 | – | 4.75 | Cc1sc(C2CCCN2C(=O)CNCC(=O)O)cc1C(=O)Nc1ncc(Cl)s1 (stereo unspecified) | 28 | –
15 | 0.118 | – | 2.57 | CC(=O)N(C)CC(=O)N1CCCC1c1cc(C(=O)Nc2ncc(Cl)s2)c(C)s1 (stereo unspecified) | – | –
16 | 0.38 | 7.81 (≈ 2.96 µg/mL) | 4.7 | Cc1sc(C2CCCN2C(=O)CN(C)C)cc1C(=O)Nc1nccs1 (stereo unspecified) | – | –
17 | 0.168 | 3.91 (≈ 1.36 µg/mL) | 2.41 | Cc1sc(N2CCCC2=O)cc1C(=O)Nc1nc2c(s1)CCC2 | – | –
18 | 0.168 | – | 3.24 | Cc1sc(C2CCCN2C(=O)CN(C)S(C)(=O)=O)cc1C(=O)Nc1ncc(Cl)s1 (stereo unspecified) | – | –
19 | -0.019 | 31.3 (≈ 15 µg/mL) | 0.84 | Cc1sc(-c2ccccc2C(=O)NCCc2nnn[nH]2)cc1C(=O)Nc1nc2c(s1)CCC2 | – | –
20 | 0.65 | 7.81 | 10.4 | Cc1sc([C@@H]2CCCN2C(=O)CN(C)C)cc1C(=O)Nc1ncc(Cl)s1.Cl | 101 | Activity [7]: Active; Cmax [6]: > 9 µM
21 | 0.235 | 0.98 (≈ 0.354 µg/mL) | 2.96 | Cc1sc(N2CCCCC2=O)cc1C(=O)Nc1nc2c(s1)CCC2 | – | –
22 | 0.187 | 7.81 (≈ 2.93 µg/mL) | 2.53 | CC(=O)N1CCCC1c1cc(C(=O)Nc2nc3c(s2)CCC3)c(C)s1 (stereo unspecified) | – | –
23 | 0.718 | – | 8.35 | Cc1sc(C2CCCN2C(=O)CN(C)CC(=O)O)cc1C(=O)Nc1ncc(Cl)s1.Cl (stereo unspecified) | 11 | Activity [5]: 82%
24 | 0.274 | 0.98 (≈ 0.396 µg/mL) | 3.46 | Cc1sc(C2CCCN2C(=O)CCN)cc1C(=O)Nc1nc2c(s1)CCC2 (stereo unspecified) | – | –
25 | 0.619 | – | 6.95 | Cc1sc(C2CCCN2C(=O)CN(C)CCCCC(=O)O)cc1C(=O)Nc1ncc(F)s1 (stereo unspecified) | 77 | –
26 | 0.87 | – | 8.6 | CCN(CC(=O)O)CC(=O)N1CCC[C@H]1c1cc(C(=O)Nc2ncc(F)s2)c(C)s1 [listing 1 of 2 here] | – | Activity [8]: Active; Activity [9]: Active; Activity [10]: Dose-dependent effect; Activity [11]: Active; Activity [12]: Dose-dependent effect
27 | – | – | – | CCN(CC(=O)O)CC(=O)N1CCC[C@H]1c1cc(C(=O)Nc2ncc(F)s2)c(C)s1 [listing 2 of 2 here] | -1 | –
28 | 0.175 | 15.6 (≈ 5.69 µg/mL) | 2.86 | Cc1sc(C2CCCN2C(=O)CCN)cc1C(=O)Nc1nccs1 (stereo unspecified) | – | –
29 | 0.71 | – | 6.92 | Cc1sc(C2CCCN2C(=O)CN(C)CC(=O)O)cc1C(=O)Nc1ncc(F)s1 (stereo unspecified) | -6 | –
30 | 0.46 | – | 6.21 | Cc1sc(C2CCCN2C(=O)CNS(C)(=O)=O)cc1C(=O)Nc1ncc(Cl)s1 (stereo unspecified) | 16 | –
